Measured values from ChEMBL document CHEMBL1268869, “Structural optimization and biological evaluation of substituted bisphenol A derivatives as beta-amyloid peptide aggregation inhibitors” (J Med Chem, 2010).
Activity calls are given as the source filed them. No cut-off for these calls is given here.

Tests used:
[1] = Inhibition of amyloid beta (1-42) aggregation by thioflavin T fluorescence method
Method in brief: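 Compound (2 μL of 0.1–10.0 mM) was mixed with 4 μL of 50 μM Aβ1-42 in PBS pH 7.4 containing 11% ethanol, 2 h at room temperature. Then 40 μM ThT in PBS/10% ethanol was added. Fluorescence was read with excitation 430 nm and emission 488 nm.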

[2] = Inhibition of amyloid beta (12-28) fibrillation assessed as increase in beta-turn conformational component at 3:1 compound to protein ratio by CD spectroscopy assay; details: concentration not given here
Method in brief: (§1)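 HFIP-treated Aβ12-28 was dissolved in 50% TFE/water at 80 μM, with compound at 1:3 protein:compound. CD spectra were taken in a 0.1 cm path cuvette. Secondary-structure content (helix, β-sheet, turn) was obtained by spectral deconvolution.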

PC-12 [3] = assay: Neuroprotective activity against rat PC12 cells assessed as reversal of amyloid beta (1 to 42)-induced neuronal damage in at 1 uM after 48 hrs by MTT assay; type: functional
Method in brief: (§2)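 Differentiated PC-12 cells (10 000/well) received compound diluted in Aβ1-42 solution (5% DMSO water stock), giving final 10 μM Aβ1-42 with 0–3 μM compound (0.01–3 μM; dose curve 0.003–3 μM), for 48 h. MTT absorbance at 570 nm was normalized to full-kill and media controls. 3 independent experiments × 3 replicates.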

PC-12 [4] = assay: Neuroprotective activity against rat PC12 cells assessed as reversal of amyloid beta (1 to 42)-induced neuronal damage after 48 hrs by MTT assay; type: functional, cell-based; method in brief: as §2
[5] = Inhibition of amyloid beta (1 to 42) fibrillation after 5 days at 37 degC by PICUP assay
Method in brief: (§3)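 Aβ1-42 was HFIP-treated, sonicated 30 min, dried under nitrogen and redissolved in water. Photo-crosslinking used Ru(bpy)3Cl2 and APS (Aβ/Ru/APS 1/4/80) under a 150 W xenon lamp for 3 s, then quench, 95 C for 5 min and 15% tricine SDS-PAGE. Monomer/(dimer+tetramer) band pixels were compared.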

PC-12 [6] = assay: Cytotoxicity against rat PC12 cells at 1 uM by MTT assay; type: cell-based; details: pc-12, 1 µM
Method in brief: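 Differentiated PC-12 cells in DMEM with 10% heat-inactivated FBS and 2 mM L-glutamine, 37 C, 5% CO2. Plated at 10 000 cells/well and treated 24 h later with compound diluted in medium (0.1 nM to 100 μM) for 48 h. MTT read at 570 nm. Viability scaled between media and 5 μM staurosporine controls. At least 3 independent experiments × 3 replicates.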

[7] = Inhibition of amyloid beta (12-28) fibrillation assessed as increase in beta-sheet conformation at 3:1 compound to protein ratio by CD spectroscopy assay; details: concentration not given here; method in brief: as §1
PC-12 [8] = assay: Neuroprotective activity against rat PC12 cells assessed as reversal of amyloid beta (1 to 42)-induced neuronal damage in at 3 uM after 48 hrs by MTT assay; type: functional; method in brief: as §2
[9] = Inhibition of gamma-secretase by fluorogenic substrate assay
Method in brief: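 Membrane protein (10 μg/well) was incubated with 6 μM fluorogenic substrate and compound in reaction buffer, 100 μL final, at 37 C for 5 h. Fluorescence was read at excitation 355 nm and emission 440 nm. L685,458 was the reference inhibitor. Dose-response curves were fitted by nonlinear regression.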

[10] = Inhibition of amyloid beta (1 to 42) fibrillation after 27 days by AFM assay; details: in the assay text read “after 17 days” for “after 27 days”
Method in brief: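 For fibril formation, 200 μM Aβ1-42 in water/DMSO was kept 17 days at 37 C. These fibrils were then incubated with compound (10 mM stock) or DMSO for 27 days at 37 C. Samples were diluted 5-fold in water, dried on mica and imaged by tapping-mode AFM.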

[11] = Inhibition of amyloid beta (12-28) fibrillation assessed as decrease in alpha-helix component at 3:1 compound to protein ratio by CD spectroscopy assay; details: concentration not given here
[12] = Inhibition of amyloid beta (1 to 42) fibrillation after 5 days at -80 degC by PICUP assay; method in brief: as §3

SMILES | IC50 ([1]; read-out: IC50) [µM] | IC50 [1] | also measured
CC(C)(c1cc(Br)c(OCC(O)CN2CCC3(CC2)OCCO3)c(Br)c1)c1cc(Br)c(OCC(O)CN2CCC3(CC2)OCCO3)c(Br)c1 (stereo not drawn) | 4.7 |  | 
CC(C)(c1ccc(OCC(O)CN2CCCCC2)cc1)c1ccc(OCC(O)CN2CCCCC2)cc1 (stereo not drawn) | 110 |  | 
OC(COc1ccc(C(c2ccc(OCC(O)CN3CCOCC3)cc2)(C(F)(F)F)C(F)(F)F)cc1)CN1CCOCC1 (stereo not drawn) |  | Not Active | 
OC(COc1c(Br)cc(C(c2cc(Br)c(OCC(O)CN3CCOCC3)c(Br)c2)(C(F)(F)F)C(F)(F)F)cc1Br)CN1CCOCC1 (stereo not drawn) |  | Not Active | 
CCCCN(CCCC)CC(O)COc1c(Br)cc(C(C)(C)c2cc(Br)c(OCC(O)CN(CCCC)CCCC)c(Br)c2)cc1Br (stereo not drawn) | 0.27 |  | 
CC1CC(C)CN(CC(O)COc2c(Br)cc(C(C)(C)c3cc(Br)c(OCC(O)CN4CC(C)CC(C)C4)c(Br)c3)cc2Br)C1 (stereo not drawn) | 4.8 |  | inhibition [2]: 13.7%; Activity (PC-12 [3]): 96.6%; Activity (PC-12 [4]): Dose-dependent effect; IC50 (PC-12 [4]; PC-12, 48 h): 0.8 µM; inhibition [5]: Active; Activity (PC-12 [6]): Non-toxic; inhibition [7]: 17.4%; Activity (PC-12 [8]): 104.2%; IC50 [9]: 5.57 µM; inhibition [10]: Active; inhibition [11]: 40.4%; inhibition [12]: Active
Cc1cc(C(C)(C)c2cc(C)c(OCC(O)CNc3ccc(C(C)(C)C)cc3)c(C)c2)cc(C)c1OCC(O)CNc1ccc(C(C)(C)C)cc1 (stereo not drawn) |  | Not Active | 
Cc1cc(C(C)(C)c2cc(C)c(OCC(O)CN3CCN(Cc4ccccc4)CC3)c(C)c2)cc(C)c1OCC(O)CN1CCN(Cc2ccccc2)CC1 (stereo not drawn) | 6.2 |  | 
CN1CCN(CC(O)COc2c(Br)cc(C(c3cc(Br)c(OCC(O)CN4CCN(C)CC4)c(Br)c3)(C(F)(F)F)C(F)(F)F)cc2Br)CC1 (stereo not drawn) | 24 |  | 
CC(C)(c1ccc(OCC(O)CN2CCOCC2)cc1)c1ccc(OCC(O)CN2CCOCC2)cc1 (stereo not drawn) |  | Not Active | 
Cc1cc(C)cc(NCC(O)COc2c(C)cc(C(C)(C)c3cc(C)c(OCC(O)CNc4cc(C)cc(C)c4)c(C)c3)cc2C)c1 (stereo not drawn) |  | Not Active | 
CN1CCN(CC(O)COc2ccc(C(c3ccc(OCC(O)CN4CCN(C)CC4)cc3)(C(F)(F)F)C(F)(F)F)cc2)CC1 (stereo not drawn) | 380 |  | 
CN1CCN(CC(O)COc2ccc(C(C)(C)c3ccc(OCC(O)CN4CCN(C)CC4)cc3)cc2)CC1 (stereo not drawn) |  | Not Active | 
CC(C)(c1cc(Br)c(OCC(O)CN2CCOCC2)c(Br)c1)c1cc(Br)c(OCC(O)CN2CCOCC2)c(Br)c1 (stereo not drawn) | 26 |  | 
Cc1cc(C(C)(C)c2cc(C)c(OCC(O)CN3CC(C)CC(C)C3)c(C)c2)cc(C)c1OCC(O)CN1CC(C)CC(C)C1 (stereo not drawn) | 8.9 |  | 
Cc1cc(C(C)(C)c2ccc(OCC(O)CN3CCOCC3)c(C)c2)ccc1OCC(O)CN1CCOCC1 (stereo not drawn) |  | Not Active | 
CC(C)(C)c1ccc(NCC(O)COc2c(Br)cc(C(C)(C)c3cc(Br)c(OCC(O)CNc4ccc(C(C)(C)C)cc4)c(Br)c3)cc2Br)cc1 (stereo not drawn) |  | Not Active | 

Further lines, with some results ahead:

IC50 ([1]; read-out: IC50) [µM] | IC50 [1] | SMILES | also measured
 | Not Active | Cc1cc(C2(c3cc(C)c(OCC(O)CN4CCOCC4)c(C)c3)CCCCCC2)cc(C)c1OCC(O)CN1CCOCC1 (stereo not drawn) | 
11 |  | Cc1cc(C(C)(C)c2cc(C)c(OCC(O)CN3CCCC3)c(C)c2)cc(C)c1OCC(O)CN1CCCC1 (stereo not drawn) | 
25 |  | CC(c1cc(Br)c(OCC(O)CN2CCN(C)CC2)c(Br)c1)c1cc(Br)c(OCC(O)CN2CCN(C)CC2)c(Br)c1 (stereo not drawn) | 
70 |  | Cc1cc(C2(c3cc(C)c(OCC(O)CN4CCN(C)CC4)c(C)c3)CCCCC2)cc(C)c1OCC(O)CN1CCN(C)CC1 (stereo not drawn) | 
 | Not Active | Cc1cc(C2(c3cc(C)c(OCC(O)CN4CCOCC4)c(C)c3)CCCC2)cc(C)c1OCC(O)CN1CCOCC1 (stereo not drawn) | 
 | Not Active | OC(COc1c(Br)cc(C2(c3cc(Br)c(OCC(O)CN4CCOCC4)c(Br)c3)CCCC2)cc1Br)CN1CCOCC1 (stereo not drawn) | 
6.2 |  | Cc1cc(C(C)(C)c2cc(C)c(OCC(O)CN3CCCCCC3)c(C)c2)cc(C)c1OCC(O)CN1CCCCCC1 (stereo not drawn) | 
13 |  | CN1CCN(CC(O)COc2ccc(C3(c4ccc(OCC(O)CN5CCN(C)CC5)c(Br)c4)CCCCC3)cc2Br)CC1 (stereo not drawn) | 
56 |  | Cc1cc(C2(c3cc(C)c(OCC(O)CN4CCN(C)CC4)c(C)c3)CCCC2)cc(C)c1OCC(O)CN1CCN(C)CC1 (stereo not drawn) | 
 | Not Active | Cc1cc(C(C)(C)c2cc(C)c(OCC(O)CN3CCN(C)CC3)c(C)c2)cc(C)c1OCC(O)CN1CCN(C)CC1 (stereo not drawn) | 
24 |  | CN1CCN(CC(O)COc2c(Br)cc(C3(c4cc(Br)c(OCC(O)CN5CCN(C)CC5)c(Br)c4)CCCC3)cc2Br)CC1 (stereo not drawn) | 
23 |  | CN1CCN(CC(O)COc2c(Br)cc(C(C)(C)c3cc(Br)c(OCC(O)CN4CCN(C)CC4)c(Br)c3)cc2Br)CC1 (stereo not drawn) | 
32 |  | Cc1cc(C2(c3cc(C)c(OCC(O)CN4CCN(C)CC4)c(C)c3)CCCCCC2)cc(C)c1OCC(O)CN1CCN(C)CC1 (stereo not drawn) | 
0.4 |  | Cc1cc(C(C)(C)c2cc(C)c(OCC(O)CN3CCN(C(=O)OC(C)(C)C)CC3)c(C)c2)cc(C)c1OCC(O)CN1CCN(C(=O)OC(C)(C)C)CC1 (stereo not drawn) | IC50 [9]: 1.82 µM
 | Not Active | Cc1cc(C(C)(C)c2cc(C)c(OCC(O)CN3CCOCC3)c(C)c2)cc(C)c1OCC(O)CN1CCOCC1 (stereo not drawn) | 
 | Not Active | Cc1cc(C2(c3cc(C)c(OCC(O)CN4CCOCC4)c(C)c3)CCCCC2)cc(C)c1OCC(O)CN1CCOCC1 (stereo not drawn) | 
20 |  | Cc1cc(C(C)(C)c2cc(C)c(OCC(O)CN3CCC4(CC3)OCCO4)c(C)c2)cc(C)c1OCC(O)CN1CCC2(CC1)OCCO2 (stereo not drawn) | 
43 |  | Cc1cc(C(C)(C)c2cc(C)c(OCC(O)CN3CCCCC3)c(C)c2)cc(C)c1OCC(O)CN1CCCCC1 (stereo not drawn) | 
